From paper PMC3166234 (Analytical biochemistry, 2011)

Target: PFKFB3 2-kinase (Homo sapiens, UniProt Q16875)
Test: Steady-state inhibition kinetics of the PFKFB3 2-kinase
Type: biochemical
Method in brief: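 Recombinant human PFKFB3 2-kinase run in a two-step assay. F-2,6-P2 is first made with enzyme in TES pH 8.0, DTT, MgCl2 and Tween at 25°C, then stopped with KOH and neutralised. The product then allosterically activates PPi:PFK in an aldolase/TIM/GDH–NADH coupled system, read as A340 over 30 min. F-6-P, ATP and/or inhibitor concentrations are varied to define the inhibition type.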

PFKFB3 2-kinase, sequence (Q16875 whole entry): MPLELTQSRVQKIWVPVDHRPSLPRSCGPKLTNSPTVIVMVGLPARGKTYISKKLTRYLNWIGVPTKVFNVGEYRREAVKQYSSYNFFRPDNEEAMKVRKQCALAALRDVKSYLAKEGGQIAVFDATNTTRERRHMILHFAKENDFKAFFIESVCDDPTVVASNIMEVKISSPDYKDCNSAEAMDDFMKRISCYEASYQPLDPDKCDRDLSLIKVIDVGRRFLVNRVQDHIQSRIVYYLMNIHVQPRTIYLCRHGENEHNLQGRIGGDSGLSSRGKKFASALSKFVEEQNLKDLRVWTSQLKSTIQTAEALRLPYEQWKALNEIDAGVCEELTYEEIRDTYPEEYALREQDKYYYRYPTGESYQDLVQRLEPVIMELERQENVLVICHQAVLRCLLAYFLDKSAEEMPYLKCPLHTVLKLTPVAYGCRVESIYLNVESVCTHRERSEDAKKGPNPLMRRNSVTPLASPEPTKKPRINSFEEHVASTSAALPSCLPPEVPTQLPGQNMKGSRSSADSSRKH

CCOC(=O)/C=C(/C)Sc1cc(O)c2ccccc2c1O [NSC278631]
type of inhibition against ATP (ATP varied): uncompetitive
type of inhibition against F-6-P (F-6-P varied): competitive
